Compound activity: PubChem BioAssay, several laboratories
Compounds with a hit are over-represented: about 1.9% of the library has one in this group of screens.
Xi reactivation = activators of inactive X chromosome reactivation, primary screen, imaging, XiGFP fibroblasts, GFP high-content imaging, set 2; XiGFP mouse fibroblasts, % GFP-positive cells imaging, 3 d; cells co-treated with 5-aza-dC sensitizer; scaled so ellipticine positive control = 100%; 0.055% of 360,000 active; AID 743238, 2013; activation, % at 7.58 µM;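 active = mean normalized replicate activation at least 10% and every replicate at or above 10%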
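Material: XiGFP fibroblasts, SV40-immortalized; Buffer or medium: DMEM containing 5-aza-dC; Compound dosing: single point; Times: 3 days compound exposure.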
Rin1 Abl inh = inhibitors of Rin1-Abl protein binding, primary screen, biochemical, TR-FRET | inhibition, % at 7.35 µM | Tyrosine-protein kinase ABL1 (Homo sapiens) + Ras and Rab interactor 1 (Homo sapiens), … | 0.4% of 360,000 active; in the data active = inhibition above about 5%, passing the limit was not always enough
ABHD5-PLIN5 inh = ABHD5-PLIN5 interaction inhibitors, primary screen, cell lysate, split luciferase complementation, luminescence. Split G. princeps luciferase complementation, 4 h. inhibition, % at 4 µM. 0.78% of 360,000 active. AID 602281, 2012;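 active = inhibition above the mean inhibition across every tested compound plus 3 SD, cut at about 22% in these data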
Rpn11 block = Rpn11 (PSMD14) deubiquitinase inhibitors, primary screen, biochemical, fluorescence polarization, uHTS; human 26S proteasome, Ub4-pepOG fluorescence polarization; 20S core pre-blocked with epoxomicin; inhibition, % at 20 µM; 0.59% of 360,000 active; 26S proteasome non-ATPase regulatory subunit 14 (Homo sapiens), O00487;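 active = inhibition at 20 µM, scaled to each plate's controls, above about 33%, limit read from the data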
Target sequence (O00487 whole entry, looked up): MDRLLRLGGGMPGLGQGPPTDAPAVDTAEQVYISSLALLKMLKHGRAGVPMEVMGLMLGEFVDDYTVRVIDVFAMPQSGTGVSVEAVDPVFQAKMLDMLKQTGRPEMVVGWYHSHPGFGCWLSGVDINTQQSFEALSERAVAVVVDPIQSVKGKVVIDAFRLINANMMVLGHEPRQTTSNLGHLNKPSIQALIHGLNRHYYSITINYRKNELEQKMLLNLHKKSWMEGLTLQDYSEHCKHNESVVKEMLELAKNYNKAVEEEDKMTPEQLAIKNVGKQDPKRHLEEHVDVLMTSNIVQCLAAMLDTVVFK
NadD block = inhibitors of S. aureus NadD, primary screen, biochemical, colorimetric, uHTS; Nicotinate-nucleotide adenylyltransferase NadD (Staphylococcus aureus N315); inhibition, % at 20 µM; 0.78% of 360,000 active; AID 602399, 2012; purified NadD enzyme, colorimetric absorbance read-out; in the data active = inhibition above about 26%
Rin1-Abl confirm = Rin1-Abl binding inhibitor retest, confirmation, biochemical, TR-FRET | 49% of 1,300 active | inhibition, % at 7.35 µM | purified proteins | shares compounds with Rin1 Abl inh
GFP quencher = GFP fluorescence inhibitors and quenchers, artefact control for Rin1-Abl interaction inhibitor project, biochemical. 8.5% of 1,300 active. shares compounds with Rin1 Abl inh. inhibitors/quenchers counterscreen. AID 602125, 2011. inhibition, % at 6.75 µM;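 also: ABL1-eGFP fusion protein alone without its partner RIN1-SBP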
GFP quench dose = GFP fluorescence inhibitors and quenchers, dose response, artefact control for Rin1-Abl interaction inhibitor project, biochemical. shares compounds with Rin1 Abl inh. GFP fluorescence interference/quenching counterscreen. IC50, µM. 230 tested, under 10 active; call rule not given here;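 also: ABL1-eGFP fusion protein alone without its RIN1 binding partner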
Large screens that a line does not name were inactive (follow-up assays come after a bar, where shown). Rule as the data show it, unless noted: active = inhibition above about 6.5%; inactive = the rest.

Cc1noc(C)c1S(=O)(=O)N(C)C[C@H]1Oc2ccc(NC(=O)c3ccncc3)cc2C(=O)N([C@H](C)CO)C[C@@H]1C	none (no result: Rin1 Abl inh, ABHD5-PLIN5 inh, Rpn11 block, NadD block)
COc1ccc(NC(=O)O[C@@H](C)[C@@H]2CN3CCc4c([nH]c5ccc(-c6ccc(OC)cc6)cc45)[C@@H]3C[C@@H]2N(C)C(=O)Nc2ccc(OC)cc2)cc1	none
COc1cccc(C#Cc2ccc([C@@H]3[C@H](CO)N4C(=O)CN(C(=O)C5CC5)C[C@@H]34)cc2)c1	none (no result: Rin1 Abl inh, ABHD5-PLIN5 inh, Rpn11 block, NadD block)
COc1nc(N)c(S(=O)(=O)c2ccccc2C)cc1C#N	none (no result: Xi reactivation)
Cc1ccccc1N1CC(C(=O)Nc2ccc(S(=O)(=O)N3CCCCC3)cc2)CC1=O (stereo not drawn)	Rin1 Abl inh 7.7 | Rin1-Abl confirm 7.5 | GFP quencher inactive
N#Cc1ccsc1NC(=O)CN1CCN(c2ccc(O)cc2)CC1	Rin1 Abl inh 10.2 | Rin1-Abl confirm inactive | GFP quencher inactive
O=C(COc1ccc(Cl)cc1Br)OCC(=O)c1ccc[nH]1	Rin1 Abl inh 8.3 | Rin1-Abl confirm inactive | GFP quencher inactive
Cc1ccc(C)c(SCC(=O)OCC(=O)Nc2ncc(C(F)(F)F)cc2Cl)c1	Rin1 Abl inh 9.1 | Rin1-Abl confirm inactive | GFP quencher inactive
Nc1c(N(Cc2ccccc2)C(=O)CCc2ccccc2)c(=O)[nH]c(=O)n1Cc1ccccc1	Rin1 Abl inh 9.8 | Rin1-Abl confirm inactive | GFP quencher inactive
NC(=O)[C@@H]1CCCN1C(=O)c1cc(COc2ccc3c(c2)CCCC3)on1	Rin1 Abl inh 6.1 | Rin1-Abl confirm inactive | GFP quencher inactive
Cc1ccc(Cl)cc1S(=O)(=O)N1CCC(C(=O)NC2CCN(Cc3ccccc3)CC2)CC1	Rin1 Abl inh 15.5 | Rin1-Abl confirm inactive | GFP quencher inactive
Cc1ccc(S(=O)(=O)N2CCCC2CNC(=O)C(=O)NCc2ccc3c(c2)OCO3)cc1 (stereo not drawn)	Rin1 Abl inh 10 | Rin1-Abl confirm inactive | GFP quencher inactive
Cc1nc(N/N=C/c2cccc(F)c2)cc(N2CCOCC2)n1	none
CN1CCN(c2ccc(CNC(=O)C3Cc4c(-c5ccc6c(c5)OCO6)ccnc4O3)cc2)CC1 (stereo not drawn)	Rin1 Abl inh 15 | Rin1-Abl confirm 14 | GFP quencher inactive
COc1cccc(-c2ccc3c(c2)O[C@@H](CN(C)C(=O)C2CC2)[C@@H](C)CN([C@H](C)CO)S3(=O)=O)c1	none (no result: Rin1 Abl inh, ABHD5-PLIN5 inh, Rpn11 block, NadD block)
CC(C)NC(=O)N(C)C[C@H]1Oc2ccc(NC(=O)Cc3cn(C)c4ccccc34)cc2C(=O)N([C@@H](C)CO)C[C@H]1C	none (no result: Rin1 Abl inh, ABHD5-PLIN5 inh, Rpn11 block, NadD block)
CC(C)NC(=O)Nc1cccc2c1O[C@@H](CN(C)S(C)(=O)=O)[C@@H](C)CN(C)C2=O	none (no result: Rin1 Abl inh, ABHD5-PLIN5 inh, Rpn11 block, NadD block)
CC(=O)c1c(C)cc(C)c(CSc2nnc(-c3ccco3)o2)c1C	Rin1 Abl inh 5.4 (no result: Xi reactivation) | Rin1-Abl confirm inactive | GFP quencher inactive
Oc1ccc(CN2CCN(c3ccccc3)CC2)c2cccnc12	none (no result: Xi reactivation)
COCCCNc1nc2ccccc2nc1NS(=O)(=O)c1cccs1	Rin1 Abl inh 14 (no result: Xi reactivation) | Rin1-Abl confirm inactive | GFP quencher inactive
O=C(NC1CCN(Cc2ccccc2)CC1)c1ccc2c(c1)[nH]c(=O)n2Cc1ccc(F)cc1	Rin1 Abl inh 10 | Rin1-Abl confirm 13 | GFP quencher inactive
Cc1cccc(NC(=S)N=Nc2c(O)[nH]c3ccccc23)c1	none
Cc1nc(N/N=C/c2ccc(O)cc2O)cc(N2CCOCC2)n1	Rin1 Abl inh 36.0 | Rin1-Abl confirm 44.5 | GFP quencher inactive | GFP quench dose inactive
